ChEMBL document CHEMBL4033789, “Discovery of a New Four-Leaf Clover-Like Ligand as a Potent c-MYC Transcription Inhibitor Specifically Targeting the Promoter G-Quadruplex” (J Med Chem, 2018)
Activity calls are given as the source filed them. The calls are words filed in the database; no cut-off is given here.

Assays:
[1] = Stabilization of hybrid telomeric htg22 G-quadruplex DNA (unknown origin) assessed as effect on melting temperature at 15 uM by circular dichroism spectroscopic assay; assay type: ADME
Method in brief: (§1)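 CD melting of 3 µM annealed G-quadruplex with or without 15 µM ligand in 10 mM Tris-HCl pH 7.2 with 2 mM KCl (50 mM KCl for htg22 and HRAS); read every 5 °C over 25–95 °C, heating 1 °C/min.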

Mus musculus [2] = assay: Toxicity in nude BALB/c mouse xenografted with human SiHa cells assessed as signs of distress at 5 to 20 mg/kg, ip administered every other day for 24 days; assay type: organism-based; details: in vivo, 576 h
[3] = Stabilization of c-Kit1 promoter G-quadruplex DNA (unknown origin) assessed as effect on melting temperature at 15 uM by circular dichroism spectroscopic assay; assay type: ADME; method in brief: as §1
[4] = Stabilization of BCL2 promoter G-quadruplex DNA (unknown origin) assessed as effect on melting temperature at 15 uM by circular dichroism spectroscopic assay; assay type: ADME
Method in brief: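 G-quadruplex at 3 µM, with or without 15 µM compound, in 10 mM Tris-HCl pH 7.2 containing 2 mM KCl; CD recorded every 5 °C from 25 to 95 °C at a heating rate of 1 °C/min.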

SiHa [5] = assay: Cytotoxicity against human SiHa cells assessed as reduction in cell viability after 24 hrs by MTT assay; assay type: functional, cell-based
Method in brief: (§2)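 Cells seeded at 5.0×10^3 per well, exposed to compound for 24 h; MTT (2.5 mg/mL) added for 4 h, formazan dissolved in DMSO, OD read at 570 nm. Triplicate; IC50 from curves of mean OD against concentration.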

[6] = Cytotoxicity against mouse primary mesangial cells assessed as reduction in cell viability after 24 hrs by MTT assay; assay type: cell-based; method in brief: as §2
BJ = assay: Cytotoxicity against human BJ cells assessed as reduction in cell viability after 24 hrs by MTT assay; assay type: cell-based; method in brief: as §2
SiHa [7] = assay: Induction of cell cycle arrest in human SiHa cells assessed as accumulation at G0/G1 phase up to 5 uM after 12 hrs by propidium iodide-staining based FACS analysis (reference value: 61%); assay type: functional
Method in brief: (§3)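 SiHa cells treated 12 h, fixed in 70% ethanol at 4 °C overnight, stained with 50 µg/mL PI plus 75 KU/mL RNase A in PBS for 30 min in the dark at room temperature; flow cytometry, 1.6×10^4 events per sample, cell cycle distribution analyzed.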

SiHa [8] = assay: Induction of cell cycle arrest in human SiHa cells assessed as accumulation at G0/G1 phase after 12 hrs by propidium iodide-staining based FACS analysis; assay type: functional; method in brief: as §3
Homo sapiens = species: Homo sapiens; assay: Stabilization of c-Myc G-quadruplex DNA in human SiHa cells assessed as inhibition of c-Myc mRNA level at 1.25 to 5 uM after 6 hrs by RT-PCR method; assay type: cell-based
Method in brief: (§4)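 SiHa cells (2.0×10^5) dosed 6 h; total RNA reverse-transcribed with oligo dT18 primer and M-MLV (42 °C 1 h, 85 °C 5 min); PCR 95 °C 5 min then 30 cycles (95 °C 30 s, 58 °C 30 s, 72 °C 40 s); products checked on agarose gel.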

[9] = Stabilization of VEGF G-quadruplex DNA in human SiHa cells assessed as effect on VEGF mRNA level at 1.25 to 5 uM fter 6 hrs by RT-PCR method; assay type: ADME, cell-based; method in brief: as §4
[10] = Stabilization of RET G-quadruplex DNA in human SiHa cells assessed as effect on RET mRNA level at 1.25 to 5 uM fter 6 hrs by RT-PCR method; assay type: ADME, cell-based; method in brief: as §4
[11] = Stabilization of HRAS G-quadruplex DNA in human SiHa cells assessed as effect on HRAS mRNA level at 1.25 to 5 uM fter 6 hrs by RT-PCR method; assay type: ADME, cell-based
Method in brief: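 SiHa cells (2.0×10^5 per well) treated 6 h; total RNA (2 µg) reverse-transcribed with oligo dT18 and M-MLV at 42 °C for 1 h, 85 °C for 5 min; PCR: 95 °C 5 min, then 30 cycles of 95 °C 30 s, 58 °C 30 s, 72 °C 40 s; products checked on agarose gel.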

SiHa [12] = assay: Induction of cell cycle arrest in human SiHa cells assessed as downregulation of Cyclin D1 protein levels after 24 hrs by Western blot analysis; assay type: functional, cell-based
Method in brief: (§5)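 SiHa cells (2.0×10^5 per well) treated 24 h, lysed at 4 °C for 30 min, supernatant cleared at 15,000 rpm; protein measured by BCA, 30 µg resolved on 10% SDS-PAGE, transferred to nitrocellulose, blocked in 5% milk/TBS-Tween 1 h, primary antibodies overnight at 4 °C, HRP secondaries 2 h at room temperature.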

SiHa [13] = assay: Induction of apoptosis in human SiHa cells assessed as upregulation of cleaved PARP protein levels at 1.25 to 5 uM after 24 hrs by Western blot analysis relative to control; assay type: functional, cell-based; method in brief: as §5
SiHa [14] = assay: Antitumor activity against human SiHa cells xenografted in nude BALB/c mouse assessed as tumor growth inhibition at 5 mg,kg, ip administered every other day for 24 days; assay type: functional
Method in brief: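 BALB/c nude mice (5 weeks old) given 1×10^7 SiHa cells subcutaneously in right flank; at ~50 mm3 tumor volume, randomized (10 per group) and dosed intraperitoneally every other day for 24 days; controls got equal-volume saline. Caliper volume as 1/2 × length × width2; tumors weighed at end; inhibition rate = (1 − mean treated tumor weight/mean control tumor weight) × 100%.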

Mus musculus [15] = assay: Toxicity in nude BALB/c mouse xenografted with human SiHa cells assessed as signs of pain at 5 to 20 mg/kg, ip administered every other day for 24 days; assay type: organism-based; details: in vivo, 576 h
Mus musculus [16] = assay: Toxicity in nude BALB/c mouse xenografted with human SiHa cells assessed as body weight reduction at 5 to 20 mg/kg, ip administered every other day for 24 days; assay type: organism-based; details: in vivo, 576 h
Method in brief: (§6)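 BALB/c nude mice, 5 weeks old, implanted subcutaneously in right flank with 1×10^7 SiHa cells; at ~50 mm3 tumor, 10 per group dosed ip every other day for 24 days, saline control; body weight measured daily, viscera weighed at sacrifice; mean ± SEM, Student's t test versus saline.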

Mus musculus [17] = assay: Toxicity in nude BALB/c mouse xenografted with human SiHa cells assessed as viscera weight reduction at 5 to 20 mg/kg, ip administered every other day for 24 days; assay type: organism-based; details: in vivo, 576 h; method in brief: as §6
[18] = Binding affinity to 1 uM VEGF promoter G-quadruplex DNA (unknown origin) at 1 uM after 1 min by fluorescence spectroscopic analysis; assay type: ADME
Method in brief: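 Fluorescence emission spectra of 1 µM compound mixed with 1 µM pre-annealed oligonucleotide (G-quadruplexes folded in 100 mM KCl by heating to 95 °C for 5 min, slow cooling), in Tris-HCl buffer.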

[19] = Binding affinity to up to 10 uM hybrid telomeric htg22 G-quadruplex DNA (unknown origin) at 1 uM after 1 min by fluorescence spectroscopic analysis; assay type: ADME
Method in brief: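 Oligonucleotide stock added stepwise to fixed-concentration compound in 10 mM Tris-HCl pH 7.2, 100 mM KCl; equilibrated ≥1 min after each addition, emission read with excitation at 350 nm. KD from fitting titration data to the Benesi–Hildebrand equation; 1:1 stoichiometry checked by Job plot.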

Mus musculus [20] = assay: In vivo stabilization of c-Myc G-quadruplex DNA in human SiHa cells xenografted in nude BALB/c mouse assessed as decrease in c-Myc expression at 20 mg/kg, ip administered every other day for 24 days by immunohistochemistry; assay type: functional, organism-based

Activity [1]: Not Active | Activity [3]: Not Active | Activity [4]: Not Active | Activity [9]: Not Active | Activity [10]: Not Active | Activity [11]: Not Active | Activity [18]: Not Active | Activity [19]: Not Active
Structure (SMILES): CCn1c2ccccc2c2cc(-c3nc(-c4ccc(N5CCN(C)CC5)cc4)c(-c4ccc(N5CCN(C)CC5)cc4)n3-c3ccc(OC)cc3)ccc21
Activity (Mus musculus [2]): Non-Toxic | IC50 (SiHa [5]): 3.3 µM | IC50 [6]: 15.6 µM | IC50 (BJ): 15.9 µM | Activity (SiHa [7]): 70% | Activity (SiHa [8]): Dose-dependent effect | inhibition (Homo sapiens): Active | Activity (SiHa [12]): Dose-dependent effect | Activity (SiHa [13]): Active | TGI (SiHa [14]): 57% | Activity (Mus musculus [15]): Non-Toxic | Activity (Mus musculus [16]): Non-Toxic | Activity (Mus musculus [17]): Non-Toxic | Activity (Mus musculus [20]): Active
